Results from ChEMBL document CHEMBL1130334, “Effect of plasma protein binding on in vivo activity and brain penetration of glycine/NMDA receptor antagonists” (J Med Chem, 1997).

Tests used:
[1] = target: Albumin (Homo sapiens, UniProt P02768); test: Human serum albumin index was measured by retention time on an HPLC column containing human albumin
Procedure, shortened: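 HPLC on a column containing human serum albumin. Retention volume of each compound is divided by that of a reference standard and normalized so the standard equals 100.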

[2] = target: Glutamate NMDA receptor; test: Affinity for the glycine binding site on rat N-methyl-D-aspartate glutamate receptor 1, determined by displacement of the glycine site antagonist [3H]L-689,560 from rat cortical membranes; format: cell membranes, Membrane
[3] = target: Glutamate NMDA receptor (Rattus norvegicus) (UniProt P35439+Q00959+Q00960+Q00961+Q62645+Q8VHN2+Q9R1M7); test: Protein binding index(PBI) reflects the relative displacement of [3H]glycine from rat cortical membranes in the presence and absence of 0.2% human serum albumin; format: cell membranes; conditions: Membrane
Procedure, shortened: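 [³H]glycine displacement from rat cortical membranes, with and without 0.2% (w/v) human serum albumin. Separation by centrifugation. Index = IC50 with albumin / IC50 without albumin.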

[4] = Partition coefficient (logP); format: physicochemical; conditions: octanol/water
Procedure, shortened: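 Octanol/pH 7.4 buffer partition; values were either measured or calculated from tables of π values.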

Sequence of Albumin (P02768 whole entry): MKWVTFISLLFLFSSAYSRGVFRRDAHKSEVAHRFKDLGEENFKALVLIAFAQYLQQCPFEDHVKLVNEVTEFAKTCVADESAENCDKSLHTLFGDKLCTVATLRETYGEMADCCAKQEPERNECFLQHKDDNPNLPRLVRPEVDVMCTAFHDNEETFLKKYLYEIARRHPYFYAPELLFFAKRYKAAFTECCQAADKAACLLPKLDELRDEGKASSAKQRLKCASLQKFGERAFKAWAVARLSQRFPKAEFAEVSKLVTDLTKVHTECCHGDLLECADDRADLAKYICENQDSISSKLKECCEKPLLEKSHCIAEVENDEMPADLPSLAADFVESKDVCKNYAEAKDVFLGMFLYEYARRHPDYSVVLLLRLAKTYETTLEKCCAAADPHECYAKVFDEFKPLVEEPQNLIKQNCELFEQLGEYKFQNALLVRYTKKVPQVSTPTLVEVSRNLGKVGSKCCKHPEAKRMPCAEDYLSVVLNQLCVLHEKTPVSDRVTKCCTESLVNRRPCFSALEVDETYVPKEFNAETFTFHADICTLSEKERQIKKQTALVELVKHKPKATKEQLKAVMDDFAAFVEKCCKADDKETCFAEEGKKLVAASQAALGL

| SMILES | HSAI [1] | IC50 [2] | PBI [3] | logP [4] |
| --- | --- | --- | --- | --- |
| O=C(O)c1cccc(-c2c(O)nc3cc(Cl)ccc3c2O)c1 | 9 | 75.6 nM | – | – |
| CCc1cc(Cl)cc2nc(O)c(-c3ccccc3)c(O)c12 | 103 | – | – | – |
| Oc1nc2cc(Cl)ccc2c2oc3ccccc3c12 | 70 | – | 28.5 | 4.34 |
| O=C(c1c(O)nc2cc(Cl)ccc2c1O)c1csc2ccccc12 | 59 | 2230 nM | – | – |
| Oc1ccccc1-c1cc2ccc(Cl)cc2nc1O | 15 | – | 8.2 | – |
| O=C(/C=C/c1c(C(=O)O)[nH]c2cc(Cl)cc(Cl)c12)Nc1ccccc1 | 197 | 1 nM | – | 2.24 |
| O=C(OCC#Cc1cccc(O)c1)c1c(O)c2ccc(Cl)cc2[nH]c1=O | 213 | – | – | – |
| O=C(Cc1ccccc1)c1c(O)c2ccc(Cl)cc2[nH]c1=O | 28 | – | – | 1.66 |
| COc1ccc(-c2c(O)c3ccc(Cl)cc3[nH]c2=O)cc1 | 8 | 421 nM | – | – |
| Oc1nc2cc(Cl)ccc2c(O)c1-c1ccsc1 | 11 | 352 nM | – | – |
| COc1ccccc1Cc1cccc(-c2c(O)nc3cc(Cl)ccc3c2O)c1 | 118 | 8 nM | – | – |
| CN(Cc1cccc(-c2c(O)nc3cc(Cl)ccc3c2O)c1)c1ccccc1 | 140 | 11.7 nM | – | – |
| CN(C)Cc1sccc1Oc1cccc(-c2c(O)nc3cc(Cl)ccc3c2O)c1 | 13 | 32.6 nM | – | – |
| Cc1ccc(-c2c(O)nc3cc(Cl)ccc3c2O)cc1 | 13 | 391 nM | – | – |
| CCOC(=O)c1c(O)c2ccc(Cl)cc2[nH]c1=O | – | 16700 nM | – | 0.7 |
| Oc1nc2cc(Cl)ccc2c(O)c1-c1cccc(Cc2cccc3ccccc23)c1 | 629 | 27.9 nM | – | – |
| CCOC(=O)c1c(O)c2ccc([N+](=O)[O-])cc2[nH]c1=O | 1 | – | – | – |
| Cc1ccc(Oc2cccc(-c3c(O)nc4cc(Cl)ccc4c3O)c2)cc1 | 310 | 7.8 nM | – | – |
| C=C(C)COc1cccc(-c2c(O)nc3cc(Cl)ccc3c2O)c1 | 31 | 10.9 nM | – | – |
| O=c1[nH]c2cc(Cl)ccc2c(O)c1-c1cccc(Oc2ccsc2)c1 | 82 | – | – | 2.75 |
| Oc1nc2cc(Cl)ccc2c(O)c1-c1ccc(F)cc1 | 8 | 658 nM | – | – |
| O=[N+]([O-])c1cc([N+](=O)[O-])c2nc(O)c(O)nc2c1 | 4 | – | – | – |

| SMILES | HSAI [1] | IC50 [2] | PBI [3] | logP [4] |
| --- | --- | --- | --- | --- |
| O=C(CC1CCc2cc(Br)cc3[nH]c(=O)c(=O)n1c23)Nc1ccccc1 (configuration not stated) | 24 | 24 nM | – | 2.78 |
| COc1cccc(-c2c(O)nc3cc(Cl)ccc3c2O)c1 | 10 | 204 nM | – | – |
| O=C(c1ccc(Cl)s1)c1c(O)nc2cc(Cl)ccc2c1O | 26 | 1520 nM | – | – |
| O=C(OCCc1ccsc1)c1c(O)nc2cc(Cl)ccc2c1O | 45 | 3000 nM | – | – |
| O=C(c1ccccc1)c1cccc(-c2c(O)nc3cc(Cl)ccc3c2O)c1 | 58 | 3.6 nM | – | – |
| O=C(O)c1cc(O)c2ccc(Cl)cc2n1 [7-CHLOROKYNURENIC ACID] | 2 | – | – | 1.15 |
| O=C(c1c(O)nc2cc(Cl)ccc2c1O)C1CC1 | 6 | – | – | 0.35 |
| Cn1cccc1-c1c(O)nc2cc(Cl)ccc2c1O | 3 | 818 nM | – | – |
| O=c1[nH]c2cc(Cl)ccc2c(O)c1-c1cccc(NCc2ccccc2)c1 | 76 | 9.6 nM | – | – |
| O=C(OCCc1cccs1)c1c(O)nc2cc(Cl)ccc2c1O | 44 | – | – | – |
| O=C(c1ccco1)c1c(O)nc2cc(Cl)ccc2c1O | 3 | – | – | – |
| Oc1nc2cc(Cl)ccc2c(O)c1-c1cccc(Cc2ccoc2)c1 | 50 | 8.9 nM | – | – |
| Nc1c(-c2ccccc2)c(O)nc2cc(Cl)ccc12 | – | – | 3.7 | – |
| COCCOCOc1ccc(Cc2cccc(-c3c(O)nc4cc(Cl)ccc4c3O)c2)cc1 | 56 | 3.6 nM | – | – |
| O=c1[nH]c2ccccc2c(O)c1-c1ccccc1 | 2 | 7500 nM | – | – |
| Oc1nc2cc(Cl)ccc2c(O)c1-c1cccc(OCc2ccccc2)c1 | 118 | 12.2 nM | – | – |
| Oc1nc2cc(Cl)ccc2c(O)c1-c1cccc(C#Cc2ccccc2)c1 | 577 | 34.3 nM | – | – |
| Nc1c(-c2ccccc2)c(=O)[nH]c2cc(Cl)ccc12 | 7 | 6750 nM | – | – |
| C=CCOC(=O)c1c(O)c2ccc(Cl)cc2[nH]c1=O | 6 | – | – | – |
| CCc1cc(Cl)cc2nc(O)c(-c3cccc(Oc4ccccc4)c3)c(O)c12 | 837 | 1.95 nM | – | – |
| COc1ccc(CCOc2c(I)cc(C[C@@H](N)C(=O)O)cc2I)cc1 | 32 | 545 nM | 11.7 | 2.65 |
| O=C(c1ccc(Br)s1)c1c(O)nc2cc(Cl)ccc2c1O | 40 | 954 nM | – | – |

| SMILES | HSAI [1] | IC50 [2] | PBI [3] | logP [4] |
| --- | --- | --- | --- | --- |
| Oc1nc2cc(Cl)ccc2c(O)c1-c1cccc(Cc2ccc(CCN3CCOCC3)cc2)c1 | 49 | 9 nM | – | 3.01 |
| O=c1[nH]c2cc(Cl)ccc2c(O)c1-c1cccc(Cc2ccccc2)c1 | 126 | – | – | 2.83 |
| Oc1nc2cc(Cl)ccc2c(O)c1-c1ccco1 | 6 | – | – | – |
| Oc1nc2cc(Cl)ccc2c(O)c1-c1cccc(-n2ccc3ccccc32)c1 | 322 | – | – | – |
| CSc1ccc(Cc2cccc(-c3c(O)nc4cc(Cl)ccc4c3O)c2)cc1 | 267 | 2.4 nM | – | – |
| CCOC(=O)c1c(O)c2ccc(I)cc2[nH]c1=O | 7 | 30000 nM | – | – |
| Cc1cn(-c2c(O)nc3cc(Cl)ccc3c2O)c2ccccc12 | 57 | – | – | – |
| Cc1cccc(-c2c(O)nc3cc(Cl)ccc3c2O)c1 | 14 | 84 nM | – | – |
| CC(=O)c1cc(Cc2cccc(-c3c(O)c4ccc(Cl)cc4[nH]c3=O)c2)ccc1O | 75 | 42.7 nM | – | – |
| CC/C=C1\NC(=O)C(c2cccc(Oc3ccccc3)c2)=C1O | 42 | 684 nM | 32 | – |
| N[C@H](Cc1cc(I)c(OCCc2ccc(O)cc2)c(I)c1)C(=O)O | 16 | 426 nM | 41 | 2 |
| O=C(O)c1cc(O)c2c(Cl)cc(Cl)cc2n1 | 5 | – | 26.5 | -0.44 |
| Oc1nc2cc(Cl)ccc2c(O)c1-c1ccc2c(c1)Oc1ccccc1O2 | 260 | – | – | 4.5 |
| Oc1nc2cc(Cl)ccc2c(O)c1-c1cccc(OCC2CC2)c1 | 21 | 37.8 nM | – | – |
| Cc1ccccc1Oc1cccc(-c2c(O)nc3cc(Cl)ccc3c2O)c1 | 163 | 1.3 nM | – | – |
| Oc1nc2cc(Cl)ccc2c(O)c1-c1cccc(NCc2ccsc2)c1 | 68 | – | – | – |
| CNCc1ccc(Cc2cccc(-c3c(O)nc4cc(Cl)ccc4c3O)c2)cc1 | 13 | 124 nM | – | – |
| O=C(CCc1c(C(=O)O)[nH]c2cc(Cl)cc(Cl)c12)Nc1ccccc1 | 142 | 36.4 nM | – | – |
| Oc1nc2cc(Cl)ccc2c(O)c1-c1cccc(C2=CCc3ccccc32)c1 | 571 | 6 nM | – | – |
| O=C(c1cccs1)c1c(O)c2ccc(Cl)cc2[nH]c1=O | 9 | 1090 nM | – | – |
| Oc1nc2cc(Cl)ccc2c(O)c1-c1cccc(-c2ccccc2)c1 | 117 | – | – | – |
